Ecoli WT expand: blocks growth of wild type E. coli BW25113; OD600 absorbance; growth inhibition, % at 100 µM; 98,000 compounds, 0.15% hits; AID 710;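 active = growth inhibition above about 50% at one test dose, limit read from the data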;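 note: growth measured after 20 h incubation at 37 °C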
HUVEC prolif 384: inhibitors of human endothelial cell proliferation; HUVEC proliferation, CellTiter-Glo luminescence, 72 h; stronger effect = lower value; viability, % at 10 µM (by protocol); 86,000 compounds, 1.1% hits;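 active = viability at or below 30%; inactive = viability above 30%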;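 note: 100% = median luminescence of DMSO-only cell control wells on each plate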
tolC growth inh: blocks growth of E. coli BW25113 tolC mutant | OD615 | growth inhibition, % at 10 µM (by protocol) | 65,000 compounds, 2.2% hits | AID 573;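 active = growth inhibition at or above a cutoff equal to the mean over every tested compound plus 3 SD, cut at about 60% in these data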;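 note: growth measured after 20 h incubation at 37 °C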
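Test system – E. coli BW25113 ΔtolC::kan, tolC deletion mutant strain · Detection – OD at 615 nm · Buffer or medium – LB with kanamycin 50 µg/mL · Times – 20 h compound exposure of bacteria at 37 °C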
H69AR growth 86K: growth inhibitors of human H69AR lung tumor cells. H69AR lung tumor viability, ATP luminescence, 72 h; stronger effect = lower value. viability, % at 10 µM. AID 598. 85,000 compounds, 6% hits;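 active = viability at or below 40%; inactive = viability above 40%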;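 note: multidrug resistant small cell line overexpressing MRP-1 efflux transporter; 100% = mean luminescence of untreated control wells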
Jurkat tox 60K: cytotoxic compounds reducing Jurkat cell viability; Jurkat E6.1 viability, ATP luminescence, 48 h; 56,000 compounds, 1.2% hits; inhibition, % at 4 µM;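 active = inhibition above the mean inhibition of all tested compounds plus 3 SD, cut at about 28% in these data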
Fibroblast inh: blocks proliferation of human lung fibroblasts; 85,000 compounds, 1.1% hits; LL 47 human lung fibroblast viability, ATP luminescence; stronger effect = lower value; viability, % at 10 µM;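 active = viability at or below 50% in the single dose screen; inactive = viability above 50%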;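 note: compound exposure lasted 72 h before the ATP readout; 100% = median luminescence of untreated cell-only wells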
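Signal: luminescent ATP detection, CellTiter-Glo; assay system: LL 47 human lung fibroblasts; input: 1,150 cells/well; incubation: overnight cell rest, 72 h compound treatment at 37 °C; measure: % viability versus median cells-only luminescence; medium: IMEM growth medium with 15% fetal bovine serum; dosing: compound addition at 0.1% DMSO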
* = called active by the depositor. Shown are actives, neighbours in structure and some others; about 6.4% of the full set was active somewhere.

Screening Cc1cccc(N2C(N)=C(C#N)C(C#N)(C#N)C2c2ccccc2)c1 (stereo not drawn) returned Ecoli WT expand 8.0, HUVEC prolif 384 107.8, tolC growth inh 100.0*, H69AR growth 86K 63.6, Jurkat tox 60K 3.6 and Fibroblast inh 86.9.
For CCN(Cc1ccccc1)S(=O)(=O)c1ccc(S(=O)(=O)N(Cc2ccccn2)Cc2ccco2)cc1 the results were Ecoli WT expand -20.0, HUVEC prolif 384 70.5, H69AR growth 86K 22.1* and Fibroblast inh 102.4.
Screening Cc1ccc(S(=O)(=O)NC2OC(=O)C(Cl)=C2Cl)cc1 (stereo not drawn) returned Ecoli WT expand 34.0, HUVEC prolif 384 80.9, tolC growth inh -4.2, H69AR growth 86K 7.0*, Jurkat tox 60K 0.7 and Fibroblast inh 97.2.
Screening c1ccc(Nc2ccccn2)cc1 returned Ecoli WT expand 16.0, HUVEC prolif 384 85.3, H69AR growth 86K 91.3 and Fibroblast inh 100.7.
Screening COc1ccccc1C/C(N)=N/OC(=O)c1cccc([N+](=O)[O-])c1 returned Ecoli WT expand 2.0.
For CCc1nnc(NC(=O)c2ccc(S(=O)(=O)N(CCOC)CCOC)cc2)o1 the results were Ecoli WT expand -3.0, HUVEC prolif 384 97.9, tolC growth inh -4.6, H69AR growth 86K 66.0, Jurkat tox 60K 1.4 and Fibroblast inh 97.5.
`CCOc1cccc(-c2nnc3n2N=C(c2cc(OC)ccc2OC)CS3)c1` gave Ecoli WT expand 3.0, HUVEC prolif 384 55.9, tolC growth inh 22.5, H69AR growth 86K 20.6* and Fibroblast inh 60.5.
Cc1noc2ncnc(Sc3ccc(Cl)cc3)c12 was read as Ecoli WT expand 10.0, HUVEC prolif 384 47.3, H69AR growth 86K 1.8* and Fibroblast inh 56.5.
Cc1ccc(S(=O)(=O)N(CC(=O)N2CCC(C)CC2)Cc2ccccc2F)cc1 was read as Ecoli WT expand 1.0, HUVEC prolif 384 108.2, H69AR growth 86K 101.2 and Fibroblast inh 103.8.
CC(=O)O[C@]1(C(C)=O)CC[C@H]2[C@@H]3C=C(Cl)C4=CC(=O)CC[C@]4(C)[C@H]3CC[C@@]21C was read as HUVEC prolif 384 87.3, tolC growth inh 8.9, H69AR growth 86K 19.1* and Fibroblast inh 79.8.
Screening O=C1CC(c2cccnc2)c2cc3c(cc2N1)OCO3 (stereo not drawn) returned Ecoli WT expand 6.0, HUVEC prolif 384 54.6, tolC growth inh -12.1, H69AR growth 86K 95.9, Jurkat tox 60K 2.3 and Fibroblast inh 101.6.
`O=C1c2ccccc2C(=O)c2c1oc(C(F)(F)F)c2C(=O)c1ccccc1` gave Ecoli WT expand -8.0, HUVEC prolif 384 3.5*, H69AR growth 86K 0.7* and Fibroblast inh 3.1*.
Screening CC1CN(c2nc3c(c(=O)n(C)c(=O)n3C)n2Cc2c(F)cccc2Cl)CC(C)O1 (stereo not drawn) returned Ecoli WT expand -5.0, HUVEC prolif 384 96.0, tolC growth inh 5.3, H69AR growth 86K 61.6, Jurkat tox 60K -7.6 and Fibroblast inh 92.0.
For Clc1ccc(-c2nnc3sc(-c4ccc(Br)o4)nn23)c(Cl)c1 the results were Ecoli WT expand -5.0, tolC growth inh -6.6 and Jurkat tox 60K -5.4.
`CSc1cc(-c2ccc(Cl)cc2)n(Cc2ccccc2)c(=O)c1C#N` gave Ecoli WT expand -15.0, HUVEC prolif 384 8.8*, H69AR growth 86K 5.4* and Fibroblast inh 27.2*.
Screening COc1ccc(NC(=O)c2ccc(N(C)S(C)(=O)=O)cc2)cc1OC returned Ecoli WT expand -2.0, HUVEC prolif 384 101.6, tolC growth inh -9.3, H69AR growth 86K 90.5, Jurkat tox 60K 0.1 and Fibroblast inh 103.4.
C/C(N)=C(/C#N)C(=O)COC(=O)CCC1CCCC1 was read as Ecoli WT expand 4.0, HUVEC prolif 384 84.7, H69AR growth 86K 90.3 and Fibroblast inh 96.9.
For CCOc1ccc(-n2c(SC(C)C)nc3c(c2=O)SCC3)cc1 the results were Ecoli WT expand -12.0, HUVEC prolif 384 103.2, tolC growth inh 19.2, H69AR growth 86K 71.2 and Fibroblast inh 93.8.
Cc1cc(NC(=O)COc2cccc(Oc3ccccc3)c2)no1 was read as Ecoli WT expand -3.0, tolC growth inh -7.0 and Jurkat tox 60K 49.7*.
For Cc1cc2ncn(/N=C/c3cc(Br)ccc3O)c2cc1C the results were Ecoli WT expand -1.0, HUVEC prolif 384 94.1, tolC growth inh -1.7, H69AR growth 86K 31.1*, Jurkat tox 60K -6.5 and Fibroblast inh 100.0.
COc1ccccc1C1C=C(c2ccc(C)cc2)Nc2nnnn21 (stereo not drawn) was read as Ecoli WT expand 1.0, HUVEC prolif 384 76.6, tolC growth inh 10.3, H69AR growth 86K 18.5*, Jurkat tox 60K 35.9* and Fibroblast inh 84.6.
`CCCCOC(=O)c1ccc(NC(=O)c2cnccn2)cc1` gave Ecoli WT expand 2.0, HUVEC prolif 384 108.4, tolC growth inh 4.7, H69AR growth 86K 80.0, Jurkat tox 60K 5.6 and Fibroblast inh 93.0.
COc1ccc(C2=Nn3c(nnc3-c3ccc(OC)cc3)SC2)cc1 was read as Ecoli WT expand -1.0, HUVEC prolif 384 47.2, tolC growth inh 27.4, H69AR growth 86K 21.7*, Jurkat tox 60K 93.2* and Fibroblast inh 41.8*.
CSc1ccc(/C=N/NC(=O)c2cccc(O)c2)cc1 was read as Ecoli WT expand 8.0.
For CC(=O)OCc1c(C(F)(F)F)nn(C)c1Sc1ccccc1 the results were Ecoli WT expand 14.0.
For c1cnc(Oc2ccc(-c3nnco3)cc2)cn1 the results were Ecoli WT expand 4.0, HUVEC prolif 384 102.9, tolC growth inh 9.3, H69AR growth 86K 101.3, Jurkat tox 60K 1.7 and Fibroblast inh 99.7.
CC(NC(=O)Nn1cnnc1)(C(F)(F)F)C(F)(F)F was read as Ecoli WT expand 3.0, HUVEC prolif 384 90.0, H69AR growth 86K 96.2 and Fibroblast inh 97.4.
Cc1ccc(C)c(N2CCN(C(=O)CCCOc3cc(=O)n(C)c4ccccc34)CC2)c1 was read as Ecoli WT expand -29.0, HUVEC prolif 384 64.8, tolC growth inh 24.3, H69AR growth 86K 2.8*, Jurkat tox 60K 0.8 and Fibroblast inh 95.3.
`CCN(CC)S(=O)(=O)c1ccc(C(=O)NCc2cccs2)cc1` gave Ecoli WT expand 9.0.
Screening CCCOc1ccc(Br)cc1/C=N/O returned Ecoli WT expand 16.0, HUVEC prolif 384 104.2, H69AR growth 86K 83.4 and Fibroblast inh 99.6.
Screening O=C(c1ccccc1)c1ccc(CN2C(=O)c3ccccc3C2=O)o1 returned Ecoli WT expand 3.0, HUVEC prolif 384 100.5, tolC growth inh 23.3, H69AR growth 86K 97.5, Jurkat tox 60K -1.7 and Fibroblast inh 107.3.
